Here are results for 24 molecules from ChEMBL document CHEMBL1629449, “Structure-based design, synthesis, and pharmacological evaluation of 3-(aminoalkyl)-5-fluoroindoles as myeloperoxidase inhibitors” (J Med Chem, 2010).

Where only a bound is given, the exact number is not on record here.

The target of assay [1] is T1, Myeloperoxidase (Homo sapiens, UniProt P05164).
T1 sequence (P05164 whole entry): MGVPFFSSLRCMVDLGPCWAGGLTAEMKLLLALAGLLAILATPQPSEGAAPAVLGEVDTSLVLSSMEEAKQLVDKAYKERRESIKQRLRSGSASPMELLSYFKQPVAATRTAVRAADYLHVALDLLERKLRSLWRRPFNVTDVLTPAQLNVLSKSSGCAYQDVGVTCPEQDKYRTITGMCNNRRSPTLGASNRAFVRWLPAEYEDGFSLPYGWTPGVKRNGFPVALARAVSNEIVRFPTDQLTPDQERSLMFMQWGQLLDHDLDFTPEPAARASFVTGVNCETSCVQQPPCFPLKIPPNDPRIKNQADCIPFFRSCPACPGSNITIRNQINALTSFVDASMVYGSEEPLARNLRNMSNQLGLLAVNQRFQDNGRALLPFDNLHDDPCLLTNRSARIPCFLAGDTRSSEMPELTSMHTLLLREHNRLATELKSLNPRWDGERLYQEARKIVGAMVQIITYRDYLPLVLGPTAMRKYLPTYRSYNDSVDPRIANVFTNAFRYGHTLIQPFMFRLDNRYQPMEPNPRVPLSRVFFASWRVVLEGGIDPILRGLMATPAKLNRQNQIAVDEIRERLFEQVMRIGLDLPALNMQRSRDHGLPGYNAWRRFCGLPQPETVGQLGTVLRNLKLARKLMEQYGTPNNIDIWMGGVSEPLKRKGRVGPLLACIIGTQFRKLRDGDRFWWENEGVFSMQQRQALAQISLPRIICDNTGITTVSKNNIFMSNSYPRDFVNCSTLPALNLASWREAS
In words: Inhibition of recombinant MPO mediated taurine chlorination by microplate reader method. It is filed as single protein. The essentials:
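Recombinant MPO (40 nM) was incubated with taurine (15 mM) in pH 7.4 phosphate buffer (10 mM/300 mM NaCl) with compound up to 20 μM at 37 °C. The reaction was started with H2O2 (100 μM) and stopped with catalase after 5 min. Taurine chloramine was read with thionitrobenzoic acid at 412 nm. The no-H2O2 control was set as 100% inhibition. IC50 is the mean ± SD of 3 independent experiments.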

Assay [2] addresses T1, Myeloperoxidase. In words: Inhibition of recombinant MPO mediated LDL oxidation using MPO/Cl-/H2O2 system. The gist of the method:
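LDL was isolated from human plasma by ultracentrifugation. It was oxidised at 37 °C in PBS pH 7.2 with MPO (1 μg/mL), LDL (1000 μg/mL), HCl (4 mM), H2O2 (100 μM) and test drug, final concentrations. The reaction was stopped after 5 min on ice. Oxidised LDL was detected by ELISA with Mab AG9 (A405). Most IC50s came from three concentrations (1000, 100, 50 nM).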

The target of assay [3] is T2, Myeloperoxidase (Homo sapiens) (UniProt P05164).
T2 sequence (whole entry): T1 sequence (P05164 whole entry)
In words: Inhibition of recombinant MPO assessed as rate of electron donation to MPO redox intermediate compound II by sequential mixing stopped flow spectroscopy. The gist of the method: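 Stopped-flow at pH 7.4, 25 °C, in 200 mM phosphate buffer. Each kobs is the mean of at least three determinations. The second-order rate constant was taken as the slope of kobs versus substrate concentration.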

Assay [4] has as its target T2, Myeloperoxidase (Homo sapiens). The assay is described as follows: Inhibition of recombinant MPO assessed as rate of electron donation to MPO redox intermediate compound I by sequential mixing stopped flow spectroscopy. The gist of the method: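 Stopped-flow kinetics at pH 7.4, 25 °C, in 200 mM phosphate buffer with 2% (v/v) organic solvent. Purified MPO (purity index at least 0.86) at 8 μM was premixed with 80 μM H2O2. Each kobs is the mean of at least three determinations. k3 was taken as the slope of kobs versus substrate concentration.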

As for `CCCNCCCc1c[nH]c2ccc(F)cc12`, the IC50 (in general, the concentration needed to halve the response being measured) in assay [1] amounted to 170 nM; in assay [2], 340 nM.
For `CN1CCN(CCCc2c[nH]c3ccc(F)cc23)CC1` the same measures were 350 nM and 310 nM.
`CN1CCN(CCc2c[nH]c3ccc(F)cc23)CC1`: the IC50 in assay [1] worked out at 200 nM; in assay [2], 650 nM.
`CCN(CC)Cc1c[nH]c2ccc(F)cc12`: the IC50 in assay [1] is 200 nM; in assay [2], above 1000 nM.
In the case of `NCCCCCCc1c[nH]c2ccc(F)cc12`, the IC50 in assay [2] worked out at 580 nM.
Take `CCNCCc1c[nH]c2ccc(F)cc12`: the results for the IC50 in assay [1] and in assay [2] were 300 nM and 850 nM, respectively.
For `CCNCCCc1c[nH]c2ccc(F)cc12` the same measures were 300 nM and 190 nM.
For `CCCCNCCc1c[nH]c2ccc(F)cc12`, the figures for the IC50 in assay [1] and in assay [2] were 1030 nM and 250 nM, respectively.
In the case of `CN1CCN(Cc2c[nH]c3ccc(F)cc23)CC1`, the results for the IC50 in assay [1] and in assay [2] were 1000 nM and above 1000 nM, respectively.
For `CCN(CC)CCCc1c[nH]c2ccc(F)cc12`, the IC50 is 350 nM in assay [1] and 390 nM in assay [2].
As for `NCCCCCc1c[nH]c2ccc(F)cc12`, the figures for the Activity in assay [3] and in assay [4] were 506 M⁻¹ s⁻¹ and 1 ×10⁷ /M/s, respectively. Moreover, the half-maximal inhibitory concentration (IC50) in assay [2] turned out to be 5 nM.
Take `Fc1ccc2[nH]cc(CCN3CCCC3)c2c1`: in assay [2], the IC50 amounted to 1030 nM.
Take `CNCCCc1c[nH]c2ccc(F)cc12`: the IC50 in assay [1] stood at 200 nM; in assay [2] it was 26 nM.
On to `CN(C)CCc1c[nH]c2ccc(F)cc12`, for which, in assay [2], the IC50 came out at 580 nM.
For `CN(C)CCCc1c[nH]c2ccc(F)cc12`, the IC50 in assay [2] worked out at 49 nM.
In the case of `Fc1ccc2[nH]cc(CCCN3CCCC3)c2c1`, the IC50 in assay [1] was 320 nM; in assay [2] it was 210 nM.
In the case of `NCCCc1c[nH]c2ccc(F)cc12`, in assay [2], the IC50 was determined as 650 nM.
Regarding `CNCCc1c[nH]c2ccc(F)cc12`, the IC50 in assay [1] was 200 nM; in assay [2], 650 nM.
On to `CCN(CC)CCc1c[nH]c2ccc(F)cc12`, for which the IC50 in assay [2] is 510 nM.
As for `CCCCNCCCc1c[nH]c2ccc(F)cc12`, the IC50 in assay [1] is 1500 nM; in assay [2], 17 nM.
The matching figures for `NCc1c[nH]c2ccc(F)cc12`: 900 nM and above 1000 nM.
As for `NCCc1c[nH]c2ccc(F)cc12`, the IC50 in assay [2] was found to be 940 nM.
For the molecule `NCCCCc1c[nH]c2ccc(F)cc12`, the Activity in assay [3] came out at 360 M⁻¹ s⁻¹; in assay [4], 1.1 ×10⁷ /M/s. Moreover, the IC50 in assay [2] came out at 12 nM.
Regarding `CCCNCCc1c[nH]c2ccc(F)cc12`, the IC50 in assay [1] stood at 800 nM; in assay [2], 460 nM.
